Assay results from ChEMBL document CHEMBL1123529, “Analogues of substance P. Peptides containing D-amino acid residues in various positions of substance P and displaying agonist or receptor selective antagonist effects” (1986).
Several values for one entry are separate records, joined by “and”; a condition that tells them apart may be missing. Identical values can stand only once.

Assays:
[1] = target: Substance-P receptor (Cavia porcellus) (UniProt P30547); assay: In vitro percent agonist activity in guinea pig ileum.; type: functional, tissue-based
Summary of the method: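 Distal ileum from Dunkin-Hartley guinea pigs (300-350 g, either sex) in a 5-mL organ bath of Krebs solution at 37 °C, gassed with 95% O2/5% CO2. Dose-response curves were run on a 3-min cycle with 1-min agonist contact and washout. Agonist activity is expressed as a percentage of substance P.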

[2] = target: Substance-P receptor (Rattus norvegicus) (UniProt P14600); assay: Antagonistic activity against Substance P receptor in rat spinal cord at concentration of 25 uM.
[3] = target: Substance-P receptor (Rattus norvegicus) (UniProt P14600); assay: Antagonistic activity against Substance P(6-11) receptor in rat spinal cord at concentration of 25 uM.
[4] = target: Metabotropic glutamate receptor 3 (Rattus norvegicus) (UniProt P31422); assay: Antagonistic activity against Glutamate receptor in rat spinal cord at concentration of 25 uM.; type: functional, tissue-based
Summary of the method: (§1)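 Neonatal hemisectioned spinal cord from Wistar rats (Alderley Park strain, 2-7 days old), anaesthetised with intraperitoneal urethane (25% w/v, […]) and then decapitated. Cord superfused with oxygenated medium at 1 mL/min. Agonist (SP, SP(6-11), glutamate or carbachol) applied as 2-mL doses in the superfusate. Antagonist superfused for at least 15 min before agonists were retested. Read-out: % change in ventral root–cord DC potential response amplitude.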

[5] = target: Substance-P receptor (Cavia porcellus) (UniProt P30547); assay: Evaluated in vitro for percent agonist activity in guinea pig ileum (substance P receptor); type: functional, tissue-based
[6] = target: Metabotropic glutamate receptor 3 (Rattus norvegicus) (UniProt P31422); assay: Antagonistic activity against Glutamate receptor in rat spinal cord at concentration of 50 uM.; type: functional, tissue-based; summary of the method: as §1
[7] = target: Substance-P receptor (Rattus norvegicus) (UniProt P14600); assay: Antagonistic activity against Substance P(6-11) receptor in rat spinal cord at concentration of 50 uM.
[8] = target: Substance-P receptor (Rattus norvegicus) (UniProt P14600); assay: Antagonistic activity against Substance P receptor in rat spinal cord at concentration of 50 uM.
[9] = target: Substance-P receptor (Cavia porcellus) (UniProt P30547); assay: Antagonistic activity against Substance P receptor in guinea pig ileum at concentration of 50 uM.; type: functional, tissue-based
Summary of the method: (§2)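 Distal ileum from Dunkin-Hartley guinea pigs (300-350 g, both sexes) in a Krebs organ bath at 37 °C, gassed with 95% O2/5% CO2. Agonist (SP or SP(6-11)) dose-response curves run on a 3-min cycle with 1-min contact, with and without antagonist. Dose ratio = agonist EC50 with antagonist / EC50 alone. At least two preparations per compound; ratios below 2 taken as insignificant.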

[10] = target: Substance-P receptor (Rattus norvegicus) (UniProt P14600); assay: Antagonistic activity against Substance P(6-11) receptor in rat spinal cord at concentration of 5 uM.
[11] = target: Substance-P receptor (Cavia porcellus) (UniProt P30547); assay: Antagonistic activity against Substance P(6-11) receptor in guinea pig ileum at concentration of 50 uM.; type: functional, tissue-based; summary of the method: as §2
[12] = target: Substance-P receptor (Rattus norvegicus) (UniProt P14600); assay: Antagonistic activity against Substance P(6-11) receptor in rat spinal cord at concentration of 10 uM.
[13] = target: Metabotropic glutamate receptor 3 (Rattus norvegicus) (UniProt P31422); assay: Antagonistic activity against Glutamate receptor in rat spinal cord at concentration of 10 uM.; type: functional, tissue-based
Summary of the method: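 Cord superfused with oxygenated medium at 1 mL/min. Agonist (SP, SP(6-11), glutamate or carbachol) applied as 2-mL doses in the superfusate. Antagonist superfused for at least 15 min before agonists were retested. Read-out: % change in ventral root–cord DC potential response amplitude.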

[14] = target: Substance-P receptor (Cavia porcellus) (UniProt P30547); assay: Antagonistic activity against Substance P receptor in guinea pig ileum at concentration of 14 uM.; type: functional, tissue-based; summary of the method: as §2
[15] = target: Substance-P receptor (Cavia porcellus) (UniProt P30547); assay: Antagonistic activity against Substance P(6-11) receptor in guinea pig ileum at concentration of 14 uM.; type: functional, tissue-based; summary of the method: as §2
[16] = target: Substance-P receptor (Cavia porcellus) (UniProt P30547); assay: Antagonistic activity against Substance P receptor in guinea pig ileum at concentration of 6.4 uM.; type: functional, tissue-based; summary of the method: as §2
[17] = target: Substance-P receptor (Cavia porcellus) (UniProt P30547); assay: Antagonistic activity against Substance P(6-11) receptor in guinea pig ileum at concentration of 6.4 uM.; type: functional, tissue-based; summary of the method: as §2
[18] = target: Substance-P receptor (Cavia porcellus) (UniProt P30547); assay: Antagonistic activity against Substance P receptor in guinea pig ileum at concentration of 47 uM.; type: functional, tissue-based; summary of the method: as §2
[19] = target: Substance-P receptor (Cavia porcellus) (UniProt P30547); assay: Antagonistic activity against Substance P(6-11) receptor in guinea pig ileum at concentration of 47 uM.; type: functional, tissue-based; summary of the method: as §2

Chain of Substance-P receptor (Cavia porcellus) (P30547 whole entry): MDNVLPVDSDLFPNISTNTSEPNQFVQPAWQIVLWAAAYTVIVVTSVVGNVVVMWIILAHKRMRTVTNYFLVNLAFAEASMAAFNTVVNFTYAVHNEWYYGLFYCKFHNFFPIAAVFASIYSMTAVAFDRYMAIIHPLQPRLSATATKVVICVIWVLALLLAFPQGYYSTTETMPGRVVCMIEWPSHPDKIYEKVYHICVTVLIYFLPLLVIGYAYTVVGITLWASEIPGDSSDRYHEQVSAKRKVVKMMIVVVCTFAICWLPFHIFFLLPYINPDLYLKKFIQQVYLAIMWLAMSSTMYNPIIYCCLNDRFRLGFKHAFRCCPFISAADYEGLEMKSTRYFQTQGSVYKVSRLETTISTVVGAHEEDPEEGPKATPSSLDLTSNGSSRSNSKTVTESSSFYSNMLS
Chain of Metabotropic glutamate receptor 3 (Rattus norvegicus) (P31422 23-879 limits assumed): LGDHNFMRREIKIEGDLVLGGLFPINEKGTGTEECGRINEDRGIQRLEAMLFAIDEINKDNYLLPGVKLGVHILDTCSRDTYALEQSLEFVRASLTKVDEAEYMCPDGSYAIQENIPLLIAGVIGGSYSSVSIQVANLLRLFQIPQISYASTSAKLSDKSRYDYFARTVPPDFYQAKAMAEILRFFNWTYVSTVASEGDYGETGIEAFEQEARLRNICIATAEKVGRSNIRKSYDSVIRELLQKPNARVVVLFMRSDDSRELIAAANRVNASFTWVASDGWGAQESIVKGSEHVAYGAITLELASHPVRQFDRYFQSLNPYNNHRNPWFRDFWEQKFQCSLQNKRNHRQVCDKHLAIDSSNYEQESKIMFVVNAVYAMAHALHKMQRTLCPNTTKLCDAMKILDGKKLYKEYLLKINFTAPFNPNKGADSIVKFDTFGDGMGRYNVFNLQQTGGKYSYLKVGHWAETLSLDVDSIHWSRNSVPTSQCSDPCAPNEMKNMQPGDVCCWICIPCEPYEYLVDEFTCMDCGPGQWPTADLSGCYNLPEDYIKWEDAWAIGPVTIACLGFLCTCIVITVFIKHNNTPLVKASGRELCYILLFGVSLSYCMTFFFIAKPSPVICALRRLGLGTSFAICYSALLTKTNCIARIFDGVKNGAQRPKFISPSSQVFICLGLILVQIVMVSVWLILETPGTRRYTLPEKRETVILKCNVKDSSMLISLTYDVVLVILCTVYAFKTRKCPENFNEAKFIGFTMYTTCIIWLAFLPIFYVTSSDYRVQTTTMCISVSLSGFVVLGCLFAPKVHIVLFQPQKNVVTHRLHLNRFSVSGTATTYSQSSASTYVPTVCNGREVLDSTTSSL
Chain of Substance-P receptor (Rattus norvegicus) (P14600 whole entry, looked up): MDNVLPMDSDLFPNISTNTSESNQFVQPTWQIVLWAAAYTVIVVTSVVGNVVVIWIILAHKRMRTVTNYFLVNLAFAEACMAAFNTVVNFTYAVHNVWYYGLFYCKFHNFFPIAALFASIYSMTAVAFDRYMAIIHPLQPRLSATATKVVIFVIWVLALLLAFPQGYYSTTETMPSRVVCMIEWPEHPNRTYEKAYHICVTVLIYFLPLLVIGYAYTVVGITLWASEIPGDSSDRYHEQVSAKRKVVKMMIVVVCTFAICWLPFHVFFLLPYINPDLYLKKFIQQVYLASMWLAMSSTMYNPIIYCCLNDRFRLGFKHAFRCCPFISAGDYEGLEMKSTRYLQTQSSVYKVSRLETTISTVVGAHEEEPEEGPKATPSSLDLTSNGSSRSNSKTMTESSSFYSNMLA

| SMILES | Change in amplitude response [2] [%] | Change in amplitude response [3] [%] | Change in amplitude response [4] [%] | SP [5] [%] | Change in amplitude response [6] [%] | Change in amplitude response [7] [%] | Change in amplitude response [8] | further results |
| --- | --- | --- | --- | --- | --- | --- | --- | --- |
| COC(=O)[C@@H](CCSC)NC(=O)[C@H](CC(C)C)NC(=O)[C@@H](Cc1c[nH]c2ccccc12)NC(=O)[C@H](Cc1c[nH]c2ccccc12)NC(=O)[C@@H](Cc1c[nH]c2ccccc12)NC(=O)[C@H](CCC(N)=O)NC(=O)[C@H](CCC(N)=O)NC(=O)[C@@H]1CCCN1C(=O)[C@H](CCCCNC(=O)OCc1ccccc1)NC(=O)[C@@H]1CCCN1C(=O)[C@H](CCCN=C(N)N)NC(=O)OCc1ccccc1 |  |  |  |  |  |  |  | SP [1]: 0% |
| COC(=O)[C@H](CCSC)NC(=O)[C@@H]1CCCN1C(=O)[C@H]1CCCN1C(=O)[C@H](Cc1ccccc1)NC(=O)[C@H](Cc1ccccc1)NC(=O)[C@H](CCC(N)=O)NC(=O)[C@H](CCC(N)=O)NC(=O)[C@@H]1CCCN1C(=O)[C@@H](CCCCNC(=O)OCc1ccccc1)NC(=O)[C@H]1CCCN1C(=O)[C@@H](CCCN=C(N)N)NC(=O)OCc1ccccc1 |  |  |  | 0 | 2 | -100 | 29% and 39% | Activity [9]: 3 dose ratio; Change in amplitude response [10]: -67%; Activity [11]: < 2 dose ratio |
| COC(=O)[C@@H](CCSC)NC(=O)[C@H](CC(C)C)NC(=O)CNC(=O)[C@H](Cc1ccccc1)NC(=O)[C@H](Cc1ccccc1)NC(=O)[C@@H](NC(=O)[C@H](NC(=O)[C@@H]1CCCN1C(=O)[C@H](CCCCNC(=O)OCc1ccccc1)NC(=O)[C@@H]1CCCN1C(=O)[C@H](CCCN=C(N)N)NC(=O)OCc1ccccc1)C(C)C)C(C)C |  |  |  | 0.001 | -17 | -21 | -13% | Change in amplitude response [12]: 31%; Change in amplitude response [13]: -5% |
| COC(=O)[C@@H](CCSC)NC(=O)[C@H](CC(C)C)NC(=O)CNC(=O)[C@H](Cc1ccccc1)NC(=O)[C@H](Cc1ccccc1)NC(=O)[C@@H]1CCCN1C(=O)[C@H]1CCCN1C(=O)[C@@H]1CCCN1C(=O)[C@H](CCCCNC(=O)OCc1ccccc1)NC(=O)[C@@H]1CCCN1C(=O)[C@H](CCCN=C(N)N)NC(=O)OCc1ccccc1 |  |  |  | 0.004 |  |  |  | Activity [14]: < 2 dose ratio; Activity [15]: < 2 dose ratio |

The next lines start with results.

| Change in amplitude response [2] [%] | Change in amplitude response [3] [%] | Change in amplitude response [4] [%] | SP [5] [%] | Change in amplitude response [6] [%] | Change in amplitude response [7] [%] | Change in amplitude response [8] | SMILES | further results |
| --- | --- | --- | --- | --- | --- | --- | --- | --- |
| -12 | -49 | -40 | < 2 |  |  |  | CSCC[C@@H](NC(=O)[C@H](CC(C)C)NC(=O)[C@@H](Cc1c[nH]c2ccccc12)NC(=O)[C@H](Cc1c[nH]c2ccccc12)NC(=O)[C@@H](Cc1c[nH]c2ccccc12)NC(=O)[C@H](CCC(N)=O)NC(=O)[C@H](CCC(N)=O)NC(=O)[C@@H]1CCCN1C(=O)[C@H](CCCCNC(=O)OCc1ccccc1)NC(=O)[C@@H]1CCCN1C(=O)[C@H](CCCN=C(N)N)NC(=O)OCc1ccccc1)C(=O)O |  |
| 30 | -55 | 7 | 0 |  |  |  | CSCC[C@@H](NC(=O)[C@H](CC(C)C)NC(=O)[C@@H](Cc1c[nH]c2ccccc12)NC(=O)[C@H](Cc1c[nH]c2ccccc12)NC(=O)[C@@H](Cc1c[nH]c2ccccc12)NC(=O)[C@H](CCC(N)=O)NC(=O)[C@H](CCC(N)=O)NC(=O)[C@@H]1CCCN1C(=O)[C@H](CCCCN)NC(=O)[C@@H]1CCCN1C(=O)[C@@H](N)CCCN=C(N)N)C(=O)O | Activity [16]: 3.1 dose ratio; Activity [17]: 2 dose ratio; Activity [18]: 10.3 dose ratio; Activity [19]: 16.1 dose ratio |
